Bioassay records as filed in PubChem BioAssay.
In the library only some 4.3% were active in any assay of this set; here they are far more common.
Rtt109 HAT inh = inhibitors of Candida albicans Rtt109/Vps75 histone acetyltransferase; purified Rtt109/Vps75, ThioGlo CoA-SH fluorescence, 4 h; inhibition, % at 34.9 µM; AID 540336; 0.16% of 330,000 active;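 active = inhibition of at least 50% in every replicate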
Target sequence (Q5AAJ8 whole entry, looked up): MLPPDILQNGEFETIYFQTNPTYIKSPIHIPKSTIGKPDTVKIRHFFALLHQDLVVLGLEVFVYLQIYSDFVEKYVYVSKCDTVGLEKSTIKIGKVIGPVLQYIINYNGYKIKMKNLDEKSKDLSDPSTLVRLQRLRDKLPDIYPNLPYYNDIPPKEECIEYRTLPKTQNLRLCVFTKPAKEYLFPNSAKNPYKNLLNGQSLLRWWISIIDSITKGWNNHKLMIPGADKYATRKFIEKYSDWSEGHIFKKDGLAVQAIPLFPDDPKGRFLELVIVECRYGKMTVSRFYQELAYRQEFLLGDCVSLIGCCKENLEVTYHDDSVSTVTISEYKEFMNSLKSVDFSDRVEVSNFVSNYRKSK
ALR inh = inhibitors of human sulfhydryl oxidase ALR. P55789. purified ALR, DTT oxidation, H2O2 HRP-luminol luminescence. inhibition, % (concentration not given with the values). 3.8% of 290,000 active. AID 485317;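 active = mean replicate inhibition above about 79%, with every replicate also reaching it, limit read from the data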
Target sequence (P55789 whole entry, looked up): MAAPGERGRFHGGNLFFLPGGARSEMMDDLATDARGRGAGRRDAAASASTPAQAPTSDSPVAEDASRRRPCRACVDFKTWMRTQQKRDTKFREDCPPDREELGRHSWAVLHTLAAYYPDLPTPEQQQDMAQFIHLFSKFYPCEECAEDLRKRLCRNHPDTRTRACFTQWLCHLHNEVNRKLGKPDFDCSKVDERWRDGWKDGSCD
Dyrk1A ADPGlo = blocks rat Dyrk1A kinase activity; Q63470; ADP-Glo luminescence, NFATc1 peptide; inhibition, % at 12.5 µM; 0.43% of 310,000 active; AID 504441; in the data active = inhibition above about 50%;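 also: plate controls were vehicle with enzyme for no effect and no enzyme for full effect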
CAL PDZ FP-1 = blocks peptide binding to the human CAL PDZ domain | Q9HD26 | purified CAL PDZ, TMR-peptide fluorescence polarization, 1 h | inhibition, % at 24.9 µM | 0.92% of 300,000 active | AID 602252;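 active = mean inhibition of at least 30% with at least half of replicates also reaching 30%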;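 also: 0% = DMSO neutral control and 100% = excess unlabeled competitor peptide PRC23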
CAL PDZ FP-2 = human CAL PDZ-peptide interaction inhibition | Q9HD26 | purified CAL PDZ, TMR-peptide fluorescence polarization, 1 h | 0.02% of 330,000 active | AID 504414 | inhibition, % at 20 µM;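 active = highest replicate inhibition of at least 40%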;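 also: plate controls were DMSO neutral control wells for no effect and unlabeled competitor peptide control wells for full effect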
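Test system: tagged CAL PDZ domain / Buffer or medium: sodium phosphate/NaCl buffer pH 7.4 with TCEP, IgG, Thesit / Reagent: TMR-labelled reporter peptide T*-PRC34 bound in PDZ groove / Compound dosing: single point, 20 µM / Schedule: 1 h incubation at room temperature before polarization reading / Technique: fluorescence polarization (mP) / Benchmarks: unlabelled peptide, DMSO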
* marks the source's active call; other numbers are inactive results; u = inconclusive; x = no result shown.

SMILES	Rtt109 HAT inh	ALR inh	Dyrk1A ADPGlo	CAL PDZ FP-1	CAL PDZ FP-2
O=C(N/N=C/c1ccccc1)C(O)c1ccccc1 (stereo not drawn)	30	-10	-1	x	-4
O=C(c1ccc(CNS(=O)(=O)c2ccc(Br)cc2)cc1)N1CCCC1	u	-1	-1	x	0
COc1cc([N+](=O)[O-])ccc1NC(=O)C[n+]1cccc(C(C)=O)c1	7	-8	-1	-1	0
Fc1ccc(-c2nc3ccccc3[nH]2)cc1	22	x	2	-3	-1
Cc1ccc(NC(=O)COC(=O)CSC(=S)N2CCOCC2)cc1C	1	x	1	x	-1
Cc1ccc(NC(=O)c2ccc(=O)[nH]n2)cc1S(=O)(=O)Nc1ccc(SC(F)F)cc1	-11	99*	-8	-3	-2
CCCCNC(=O)CSc1nc(CCC)nc2ccccc12	-13	-7	-3	30*	0
COc1ccc(-c2cc(C(=O)NC3=NCCS3)c3ccccc3n2)cc1OC	4	98*	2	-6	x
COc1ccc(N2CCN(C(CNC(C)=O)c3ccc4c(c3)OCO4)CC2)cc1 (stereo not drawn)	6	88*	-1	x	-1
O=C(NNc1cccc(Cl)n1)c1ccc(Cl)nc1	-6	26	-1	-4	-2
CC(C)CNc1c(N)c(=O)oc2ccccc12	-3	99*	13	-3	0
Cc1ccc(C)c(SCC(=O)Nc2cccnc2Cl)c1	-4	-14	-2	x	0
COc1ccc(N2CCN(c3nc4ccc(C)cn4c(=O)c3C=O)CC2)cc1	4	81*	0	-1	-2
COc1cc(CNc2ncc(-c3ccc(Br)cc3)n2C)cc(OC)c1O	-1	86*	x	9	1
CCCCCN1C2=NCCN2c2ccccc21	1	96*	-1	0	-2
Cc1ccc(-c2nc3ncccn3c2NC(=O)C2CC2)cc1	-2	1	-2	-3	-1
c1ccc(Oc2ncnc3sccc23)cc1	-5	3	x	64*	0
COC(=O)CC1C(=O)NCCN1C(=O)CSc1nc2ccccc2s1 (stereo not drawn)	3	99*	1	-1	0
O=C(Nn1cnnc1)c1ccc(Cl)c(Cl)c1	3	17	-3	x	0
CCc1ccc(C(=O)NNC(=O)[C@H](C)NC(=O)c2ccco2)cc1	3	-2	x	1	1
COC(=O)[C@H](CC(C)C)NC(=O)Cn1cnc2c(SC)nc(N)nc21	3	-1	x	-6	0
Cc1c(C(=O)N2CCN(c3ccccc3)CC2)sc2nc3n(c(=O)c12)CCC3	1	34	x	0	-3
S=C(NN=C(C1CC1)C1CC1)Nc1ccccc1	1	97*	x	-5	0
CC(=O)Nc1ccc(C2=NN(c3ccccc3)C(c3ccccc3)C2)cc1 (stereo not drawn)	-5	96*	-1	-5	0
CN1C/C(=C\c2ccc(N3CCOCC3)cc2)C(=O)/C(=C/c2ccc(N3CCOCC3)cc2)C1	4	79*	-2	-3	0
SMILES	Rtt109 HAT inh	ALR inh	Dyrk1A ADPGlo	CAL PDZ FP-1	CAL PDZ FP-2
O=C(CSc1nnnn1C1CC1)N1CCN(c2ccc(O)cc2)CC1	-9	99*	x	-1	0
COc1c(C)cccc1C(=O)Nc1ccc(CN2CCCCC2)cc1	5	94*	5	-4	14
Nn1cc(-c2ccccc2)nc1SCC(=O)Nc1cccc(S(N)(=O)=O)c1	-10	99*	4	-3	-1
CCN(CC)c1ccc(C(=O)Nc2cccc(F)c2)cc1	4	10	2	-1	0
C=CCn1c(SCC(=O)Nc2cccc(S(=O)(=O)N(C)c3ccccc3)c2)nnc1C1CC1	-3	-4	15	3	-2
CCOc1ccc(OCCC(=O)OC(C)C(=O)Nc2ccc(C(C)=O)cc2)cc1 (stereo not drawn)	3	1	1	-1	-1
O=C(CSc1nnc(-c2ccccc2)o1)N1CCCCC1	4	-1	-6	0	-2
CCN(CC)c1ccc(C2CC(=O)NC3=C2C(=O)CC(C)(C)C3)cc1 (stereo not drawn)	-6	95*	-3	-2	0
CC1CN(c2ccc(NC(=S)Nc3ccc(N4CC(C)OC(C)C4)cc3)cc2)CC(C)O1 (stereo not drawn)	-3	97*	6	x	0
S=c1[nH]nc(Cc2n[nH]c(=S)n2-c2ccccc2)n1-c1ccccc1	4	93*	-6	1	0
Cc1cccc(Nc2nc(-c3ccc(O)c(O)c3)cs2)n1	6	99*	x	-1	0
Cc1ccc(C)c(C(=O)CSc2nc(N)cc(=O)[nH]2)c1	1	-1	x	-5	-4
CN(C)c1ccc(/C=C(\NC(=O)c2ccccc2)C(=O)NCCCn2ccnc2)cc1	16	99*	2	-3	-3
COc1cccc2c3c(c(=O)[nH]c12)CC(C)(C)O3	x	14	x	x	x
Cc1ccc(NCC(O)C(O)C(O)CO)c(N=Nc2ccccc2)c1C (stereo not drawn)	1	99*	5	-2	-2
CN1C(=O)/C(=C/c2cccc([N+](=O)[O-])c2)C(=O)N1c1ccccc1	-8	98*	6	-3	0
CC(=O)Nc1ccc(N(C(=O)c2ccco2)C(C(=O)NC2CCCC2)c2ccc(N3CCOCC3)cc2)cc1 (stereo not drawn)	-2	-31	-2	-1	0
Cc1ccc(-n2c(SCC(=O)O)nc3sc4c(c3c2=O)C(C)CCC4)cc1 (stereo not drawn)	-7	98*	6	-7	-4
CCC(=O)N1N=C(c2ccc(NS(C)(=O)=O)cc2)CC1c1ccc(N(C)C)cc1 (stereo not drawn)	x	35	0	1	-1
Cc1n[nH]c(=S)n1-c1ccc(Cl)cc1	-10	89*	2	3	0
c1ccc(Cn2c[n+](Cc3ccccc3)cn2)cc1	2	x	8	-6	0
O=Cc1coc2c(ccc3ccccc32)c1=O	x	24	x	x	x
CCOC(=O)CN(C)Cc1cn(C)nc1-c1ccc(Oc2ccccc2)cc1	7	-5	0	x	0
CCCCCNC(=O)CSC1=N/C(=C\c2ccc(Cl)c(Cl)c2)C(=O)N1CC	-1	-5	4	-5	-1
Cc1cccc(C(O)(C(=O)NNc2ccc3ccccc3n2)c2cccc(C)c2)c1	-4	5	-3	1	-1
SMILES	Rtt109 HAT inh	ALR inh	Dyrk1A ADPGlo	CAL PDZ FP-1	CAL PDZ FP-2
COc1ccc(CCNC(=O)C2CCN(Cc3nc(-c4ccc(Cl)cc4)oc3C)CC2)cc1OC	32	x	1	-2	0
COc1ccc(NC(C)=O)cc1NC(C)c1nc2sc(C)c(C)c2c(=O)[nH]1 (stereo not drawn)	-8	4	4	59*	-2
CCc1ccc(NC(=O)CSc2nc(=O)n(CCCN(C)C)c3c2CCC3)cc1	9	97*	3	6	-2
NS(=O)(=O)c1ccc(Sc2ccccn2)c([N+](=O)[O-])c1	-2	x	-10	x	0
COc1cccc2cc(-c3ccccc3)oc12	x	2	x	x	x
Cc1ccc(SCC(=O)N2N=CCC2c2ccccc2)cc1 (stereo not drawn)	6	-3	1	5	0
Cc1cc(NC(=O)Cn2nc([N+](=O)[O-])c(Br)c2C)no1	-7	-5	-6	-4	-4
